{"source": "paper PMC3569859", "about": "(Bioorganic & medicinal chemistry, 2008)", "tested_on": "sodium currents expressed in rat hippocampal neurons", "format": "cell-based", "settings": "cultured hippocampal neurons", "summary_of_the_method": "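E18 rat hippocampal neurons were trypsin-dissociated and kept up to 4 weeks on poly-L-lysine over a glial monolayer in serum-free MEM with N2. Whole-cell clamp was done at 20–22 °C with a CsF pipette and a 30 mM NaCl bath containing Cd2+ and TEA, both pH 7.3. After 5 min at −90 mV, 25 ms steps to −10 mV were applied with P/4 leak subtraction. Test compound was superfused at 50 μM, then washed out.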", "data": [{"smiles": "CC(C)c1cc(CCCCCCC(O)(C(N)=O)C(F)(F)F)cc(C(C)C)c1O", "note": "(centres unmarked) [Compound 5, 2-Hydroxy-8-(4-hydroxy-3,5-diisopropyl-phenyl)-2-trifluoromethyl-octanoic acid amide]", "values": [{"measurement": "Reversibility of Na current block on washout", "value": "fully reversible"}]}, {"smiles": "CC(C)c1cc(CCCCC(O)(C(N)=O)C(F)(F)F)cc(C(C)C)c1O", "note": "(centres unmarked) [Compound 4, 2-Hydroxy-6-(4-hydroxy-3,5-diisopropyl-phenyl)-2-trifluoromethyl-hexanoic acid amide]", "values": [{"measurement": "Reversibility of Na current block on washout", "value": "fully reversible"}]}]}
